# Calls of active or inactive are those of the source. The calls are words filed in the database; no cut-off is given here.
# How the values were obtained:
# [1] = target: T1, Prothrombin (Homo sapiens, UniProt P00734); assay: Inhibition of human thrombin amidolytic activity using D-Phe-Pip-Arg-pNA as substrate at 0.1 to 1000 uM preincubated for 10 mins followed by substrate addition measured every 12 secs for 10 mins by spectrophotometric analysis
# Outline: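 Human plasma thrombin (17.6 nM in 50 mM TBS pH 7.4) preincubated 10 min at 37 °C with compound (from 10 mM stocks in 50% DMSO; final DMSO 5%, final thrombin 15.8 nM), then added to 3 mM D-Phe-Pip-Arg-pNA stock.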
# [2] = target: T1, Prothrombin; assay: Inhibition of human thrombin assessed as inhibition of fibrinogen polymerization preincubated for 10 mins followed by fibrionogen addition measured for 20 mins
# Outline: (§1)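 Thrombin preincubated with compound 10 min at 37 °C, then added (final 10.4 nM) to human fibrinogen (3 mg/ml) in 50 mM TBS with 5 mM CaCl2, pH 7.4. Turbidity at 595 nm read every 12 s for 20 min at 37 °C. Vmax expressed as % of solvent control; 12 independent experiments in duplicate.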
# [3] = target: T1, Prothrombin; assay: Inhibition of human thrombin assessed as inhibition of fibrinogen alpha polymer formation at IC50 after 15 mins by SDS-PAGE analysis
# Outline: (§2)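 Fibrinogen isolated from human plasma, containing factor XIII (3 mg/ml in 50 mM TBS, 5 mM CaCl2), mixed with thrombin (final 10.4 nM) that was preincubated with compound. Incubated at 37 °C and stopped at 5, 15 or 30 min with urea/SDS/β-mercaptoethanol buffer. Run on 7.5 % SDS-PAGE with Coomassie stain. Aα, γ, γ–γ dimer and α-polymer bands scored.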
# [4] = target: T1, Prothrombin; assay: Inhibition of human thrombin assessed as inhibition of fibrinogen alpha-polymer formation at IC50 after 5 mins by SDS-PAGE analysis; outline: as §2
# [5] = target: T1, Prothrombin; assay: Inhibition of human thrombin assessed as inhibition of band decaying corresponding to fibrinogen Aalpha chains at IC50 after 30 mins by SDS-PAGE analysis; outline: as §2
# [6] = target: T1, Prothrombin; assay: Inhibition of human thrombin assessed as decrease in platelet aggregation preincubated for 10 mins measured for 10 mins by dual channel chrono-log aggregometric analysis
# Outline: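 Gel-filtered (BSA–Sepharose 2B) human platelets at 1.5 × 10^5/μl in modified Tyrode's buffer pH 7.4, prewarmed 5 min at 37 °C with stirring. Thrombin (final 2.4 nM) preincubated 10 min at 37 °C with compound, then added. Turbidimetric aggregation recorded 10 min (0.77 % DMSO final). Result given as % of control; eight independent experiments in duplicate.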
# [7] = target: T1, Prothrombin; assay: Inhibition of human thrombin assessed as inhibition of fibrinogen gamma-gamma chain formation at IC50 after 15 mins by SDS-PAGE analysis; outline: as §2
# [8] = target: T1, Prothrombin; assay: Inhibition of human thrombin amidolytic activity using D-Phe-Pip-Arg-pNA as substrate preincubated for 10 mins followed by substrate addition measured every 12 secs for 10 mins by spectrophotometric analysis
# [9] = target: T1, Prothrombin; assay: Inhibition of human thrombin assessed as response unit at 1000 uM by BIAcore analysis
# Outline: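 Thrombin amine-coupled on a CM5 chip (NHS/EDC, acetate pH 6.0), 25 °C, PBS pH 7.4 running buffer. Polyphenol (100 μl) injected for 600 s at 10 μl/min, followed by 200 s PBS dissociation. Bound level read in RU. Channel regenerated with 0.1 M NaOH and 0.1 M HCl.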
# [10] = target: T1, Prothrombin; assay: Competitive inhibition of human thrombin using D-Phe-Pip-Arg-pNA as substrate preincubated for 10 mins followed by substrate addition measured every 12 secs for 10 mins by Lineweaver-Burk plot analysis
# [11] = target: T1, Prothrombin; assay: Inhibition of human thrombin assessed as inhibition of fibrinogen gamma-gamma chain formation at IC50 after 5 mins by SDS-PAGE analysis; outline: as §2
# [12] = target: T1, Prothrombin; assay: Inhibition of human thrombin assessed as inhibition of band decaying corresponding to fibrinogen gamma chains at IC50 after 30 mins by SDS-PAGE analysis; outline: as §2
# [13] = target: T1, Prothrombin; conditions: 5 uM
# [14] = target: T1, Prothrombin; assay: Inhibition of human thrombin assessed as equilibrium association constant at 50 to 1000 uM by BIAcore analysis
# [15] = target: T1, Prothrombin; conditions: 125 to 1000 uM
# [16] = target: T1, Prothrombin; conditions: 125 to 1000 uM; remark: listed apart in the source
# [17] = target: Trypsin (Homo sapiens, UniProt P07477+P07478+P35030); assay: Inhibition of trypsin amidolytic activity (unknown origin); format: protein assay
# [18] = target: T1, Prothrombin; assay: Inhibition of human thrombin assessed as inhibition of fibrinogen alpha-polymer formation at 15 uM after 5 mins by SDS-PAGE analysis; outline: as §2
# [19] = target: T1, Prothrombin; assay: Inhibition of human thrombin assessed as inhibition of fibrinogen polymerization at 50 uM preincubated for 10 mins followed by fibrionogen addition measured for 20 mins; outline: as §1
# [20] = target: T1, Prothrombin; assay: Inhibition of human thrombin assessed as inhibition of band decaying corresponding to fibrinogen Aalpha chains at 15 uM after 5 mins by SDS-PAGE analysis; outline: as §2
# [21] = target: T1, Prothrombin; assay: Inhibition of thrombin (unknown origin) assessed as hydrolysis of N-benzoyl-phenylalanylvalyl-arginine-paranitroanilide
# [22] = target: Urokinase-type plasminogen activator (Homo sapiens, UniProt P00749); assay: Inhibition of urokinase amidolytic activity (unknown origin)
# [23] = target: T1, Prothrombin; assay: Inhibition of human thrombin assessed as inhibition of fibrinogen gamma-gamma chain formation at 15 uM after 5 mins by SDS-PAGE analysis; outline: as §2
# [24] = target: T1, Prothrombin; assay: Inhibition of human thrombin assessed as inhibition of band decaying corresponding to fibrinogen gamma chains at 15 uM after 5 mins by SDS-PAGE analysis; outline: as §2
# [25] = target: T1, Prothrombin; conditions: 75 to 750 uM
# [26] = target: T1, Prothrombin; conditions: 50 to 1000 uM
# [27] = target: T1, Prothrombin; assay: Inhibition of human thrombin assessed as inhibition of fibrinogen gamma-gamma chain formation at 250 uM after 5 mins by SDS-PAGE analysis
# Outline: (§3)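 Thrombin preincubated 10 min at 37 °C with compound, then mixed with human fibrinogen (3 mg/ml, containing factor XIII) in 50 mM TBS with 5 mM CaCl2; final thrombin 10.4 nM, 37 °C. Stopped at 5, 15, 30 min with urea/SDS/β-mercaptoethanol buffer. Run on 7.5% SDS-PAGE, Coomassie stained, scored for γ–γ dimer and α-polymer bands.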
# [28] = target: T1, Prothrombin; assay: Inhibition of human thrombin assessed as decrease in platelet aggregation at 25 to 250 uM preincubated for 10 mins measured for 10 mins by dual channel chrono-log aggregometric analysis
# Outline: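 Human plasma thrombin (17.6 nM in 50 mM TBS, pH 7.4) preincubated 10 min at 37 °C with compound from 50% DMSO stock (9:1 v/v). Added to gel-filtered human platelets in modified Tyrode's buffer (1.5 × 10^5/μl), pre-warmed 5 min at 37 °C with stirring; final thrombin 2.4 nM, DMSO 0.77%. Turbidimetric aggregation followed for 10 min. Given as % of solvent control; eight independent experiments in duplicate.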
# [29] = target: T1, Prothrombin; assay: Inhibition of human thrombin assessed as inhibition of fibrinogen gamma-gamma chain formation at 250 uM after 15 mins by SDS-PAGE analysis; outline: as §3
# [30] = target: T1, Prothrombin; assay: Inhibition of human thrombin assessed as inhibition of fibrinogen alpha-polymer formation at 250 uM after 15 mins by SDS-PAGE analysis; outline: as §3
# [31] = target: T1, Prothrombin; assay: Inhibition of human thrombin assessed as inhibition of fibrinogen polymerization at 1000 uM preincubated for 10 mins followed by fibrionogen addition measured for 20 mins
# Outline: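 Thrombin preincubated 10 min at 37 °C with compound, then added to human fibrinogen (3 mg/ml) in 50 mM TBS, 5 mM CaCl2, pH 7.4; final thrombin 10.4 nM. Turbidity at 595 nm read every 12 s for 20 min at 37 °C. Vmax expressed as % of solvent control; mean ± SD of 12 independent experiments in duplicate.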
# [32] = target: T1, Prothrombin; assay: Inhibition of human thrombin assessed as inhibition of fibrinogen alpha-polymer formation at 250 uM after 5 mins by SDS-PAGE analysis; outline: as §3
# [33] = target: T1, Prothrombin; conditions: 150 to 1000 uM
# [34] = target: T1, Prothrombin; conditions: 150 to 1000 uM; remark: listed apart in the source
smiles,measurement,setting,value
O=C1C[C@@H](c2ccc(O)cc2)Oc2cc(O)cc(O)c21,inhibition,[1],inactive
Oc1cc(O)c2cc(O)c(-c3ccc(O)c(O)c3)[o+]c2c1,inhibition,[2],Dose-dependent effect
same,inhibition,[3],inactive
same,inhibition,[4],Active
same,inhibition,[5],inactive
same,inhibition,[6],Dose-dependent effect
same,inhibition,[7],inactive
same,inhibition,[8],Dose-dependent effect
same,RU,[9],2250
same,inhibition,[10],Active
same,inhibition,[11],Active
same,inhibition,[12],inactive
same,inhibition,[13],Active
COc1ccc([C@@H]2CC(=O)c3c(O)cc(O[C@@H]4O[C@H](CO[C@@H]5O[C@@H](C)[C@H](O)[C@@H](O)[C@H]5O)[C@@H](O)[C@H](O)[C@H]4O)cc3O2)cc1O,inhibition,[1],inactive
C[C@@H]1O[C@@H](O[C@H]2[C@H](Oc3cc(O)c4c(c3)O[C@H](c3ccc(O)cc3)CC4=O)O[C@H](CO)[C@@H](O)[C@@H]2O)[C@H](O)[C@H](O)[C@H]1O,inhibition,[1],inactive
Oc1cc(O)c2c(c1)O[C@H](c1ccc(O)c(O)c1)[C@@H](O)C2,inhibition,[2],inactive
same,inhibition,[8],Dose-dependent effect
same,Ka,[14],2.03 ×10⁴ /M
same,inhibition,[15],inactive
same,inhibition,[10],Active
same,inhibition,[16],inactive
O=c1c(O)c(-c2ccc(O)c(O)c2)oc2cc(O)cc(O)c12 [QUERCETIN],IC50,[17],15.4 µM
same,inhibition,[18],Active
same,inhibition,[19],Active
same,inhibition,[20],Active
same,inhibition,[2],Dose-dependent effect
same,IC50,[21],30 µM
same,inhibition,[3],inactive
same,IC50,[22],12.1 µM
same,inhibition,[4],Active
same,inhibition,[5],inactive
same,inhibition,[6],Dose-dependent effect
same,inhibition,[7],inactive
same,inhibition,[8],Dose-dependent effect
same,inhibition,[23],Active
same,Ka,[14],2.59 ×10⁷ /M
same,RU,[9],1880
same,inhibition,[24],Active
same,inhibition,[10],Active
same,inhibition,[11],Active
same,inhibition,[12],inactive
O=C(O)c1cc(O)c(O)c(O)c1,inhibition,[1],inactive
OC[C@H]1O[C@@H](Oc2cc3c(O[C@@H]4O[C@H](CO)[C@@H](O)[C@H](O)[C@H]4O)cc(O)cc3[o+]c2-c2ccc(O)c(O)c2)[C@H](O)[C@@H](O)[C@@H]1O,inhibition,[25],inactive
same,inhibition,[2],inactive
same,inhibition,[26],inactive
same,inhibition,[8],Dose-dependent effect
same,Ka,[14],1.15 ×10² /M
C[C@@H]1O[C@@H](OC[C@H]2O[C@@H](Oc3c(-c4ccc(O)c(O)c4)oc4cc(O)cc(O)c4c3=O)[C@H](O)[C@@H](O)[C@@H]2O)[C@H](O)[C@H](O)[C@H]1O,inhibition,[1],inactive
Oc1cc(O)c2c(c1)O[C@H](c1ccc(O)c(O)c1)[C@H](O)[C@H]2c1c(O)cc(O)c2c1O[C@H](c1ccc(O)c(O)c1)[C@H](O)C2,inhibition,[1],inactive
COc1cc(C2Oc3cc([C@H]4Oc5cc(O)cc(O)c5C(=O)[C@@H]4O)ccc3OC2CO)ccc1O (some centres undefined) [SILIBININ],IC50,[17],3.7 µM
same,inhibition,[2],Dose-dependent effect
same,inhibition,[27],Active
same,IC50,[21],20.9 µM
same,inhibition,[28],Active
same,inhibition,[29],inactive
same,IC50,[22],21 µM
same,inhibition,[8],Dose-dependent effect
same,Ka,[14],5.39 ×10⁴ /M
same,RU,[9],1420
same,inhibition,[10],Active
same,inhibition,[30],inactive
same,inhibition,[31],Active
same,inhibition,[32],Active
O=C(O)/C=C/c1ccc(O)cc1,inhibition,[1],inactive
Oc1cc(O)c2c(c1)O[C@H](c1ccc(O)c(O)c1)[C@H](O)C2,inhibition,[33],inactive
same,inhibition,[34],inactive
same,inhibition,[2],inactive
same,inhibition,[8],Dose-dependent effect
same,Ka,[14],1.92 ×10² /M
same,inhibition,[10],Active
COc1ccc([C@@H]2CC(=O)c3c(O)cc(O)cc3O2)cc1O,inhibition,[1],inactive
O=c1c(-c2ccc(O)cc2)coc2cc(O)cc(O)c12,inhibition,[1],inactive
O=C(/C=C/c1ccc(O)c(O)c1)O[C@@H]1C[C@](O)(C(=O)O)C[C@@H](O)[C@H]1O,inhibition,[1],inactive
O=C(O)Cc1ccc(O)cc1,inhibition,[1],inactive
